The Km is the substrate concentration at which the rate is half of its maximum. The term kcat denotes the number of substrate molecules converted per active site and unit of time at saturation.

In ChEMBL document CHEMBL1152244, “Proteochemometrics analysis of substrate interactions with dengue virus NS3 proteases” (Bioorg Med Chem, 2008) one finds Km and kcat data, which are given here for seven compounds.

The subject of one experiment is dengue virus type 3. Put plainly: Activity of dengue virus 3 recombinant NS3 protease expressed in Escherichia coli C41(DE3) by fluorogenic assay. Summed up:
(§1)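 NS2B(H)-NS3pro from inclusion bodies, Ni-chelate and gel filtration purified under 8 M urea, refolded by dialysis. Internally quenched Abz–RRRR-XXXX–nY–NH2 peptides, 1–100 µM (12 points), enzyme 150–200 nM, 50 mM Tris–HCl pH 9.0, 20% glycerol, 37 °C. Cleavage read as fluorescence, ex 320/em 420 nm. Initial rates fitted to give Km and kcat, averaged over ≥3 independent measurements.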

A further experiment has as its system dengue virus type 4. Put plainly: Activity of dengue virus 4 recombinant NS3 protease expressed in Escherichia coli C41(DE3) by fluorogenic assay. Summed up:
as §1

The test system of another experiment is dengue virus type 2. Put plainly: Activity of dengue virus 2 recombinant NS3 protease expressed in Escherichia coli C41(DE3) by fluorogenic assay. The method in brief: as §1
The test system of the next experiment is dengue virus type 1. Put plainly: Activity of dengue virus 1 recombinant NS3 protease expressed in Escherichia coli C41(DE3) by fluorogenic assay. Summed up: as §1

Each structure is given as a SMILES string. Non-standard residues stand in square brackets, D forms with d. Residues, ends and D or L forms follow the SMILES beside them. Tyr(3-NO2) = N[C@@H](Cc1ccc(O)c([N+](=O)[O-])c1)C(=O)O; 2Abz = Nc1ccccc1C(=O)O

On to `C[C@@H](O)[C@H](NC(=O)[C@H](CO)NC(=O)[C@H](CC(=O)O)NC(=O)c1ccccc1N)C(=O)N[C@@H](CS)C(=O)N[C@@H](Cc1ccc(O)c([N+](=O)[O-])c1)C(N)=O` (H-[2Abz]DSTC[Tyr(3-NO2)]-NH2), for which the Michaelis-Menten constant (Km) in the experiment on dengue virus type 3 was 11.1 µM; with dengue virus type 4, 23.1 µM; in the experiment on dengue virus type 2, 12.8 µM; in the experiment with dengue virus type 1 it was 15.2 µM. For the same compound, the kcat with dengue virus type 3 came out at 0.2 min⁻¹; with dengue virus type 4, 0.84 min⁻¹; in the experiment on dengue virus type 2, 0.07 min⁻¹; in the experiment on dengue virus type 1, 0.46 min⁻¹.
For `NC(=O)[C@H](Cc1ccc(O)c([N+](=O)[O-])c1)NC(=O)[C@H](Cc1cnc[nH]1)NC(=O)[C@@H]1CCCN1C(=O)[C@H](CO)NC(=O)[C@H](Cc1cnc[nH]1)NC(=O)c1ccccc1N` (H-[2Abz]HSPH[Tyr(3-NO2)]-NH2), the Km came out at 19.6 µM with dengue virus type 3, 7.25 µM in the experiment with dengue virus type 4, 5.77 µM with dengue virus type 2 and 16.7 µM with dengue virus type 1. Besides, the kcat is 0.05 min⁻¹ with dengue virus type 3, 0.25 min⁻¹ in the experiment with dengue virus type 4, 0.07 min⁻¹ with dengue virus type 2 and 0.38 min⁻¹ with dengue virus type 1.
Turning to `C[C@H](NC(=O)CNC(=O)c1ccccc1N)C(=O)N[C@H](C(=O)N[C@@H](Cc1cnc[nH]1)C(=O)N[C@@H](Cc1ccc(O)c([N+](=O)[O-])c1)C(N)=O)[C@@H](C)O` (H-[2Abz]GATH[Tyr(3-NO2)]-NH2), the Km in the experiment with dengue virus type 3 came out at 18.9 µM; in the experiment on dengue virus type 4, 7.79 µM; in the experiment on dengue virus type 2 it was 4.66 µM; in the experiment with dengue virus type 1, 17.4 µM. Besides, the kcat with dengue virus type 3 was 1.42 min⁻¹; in the experiment with dengue virus type 4, 4.69 min⁻¹; in the experiment with dengue virus type 2, 0.94 min⁻¹; with dengue virus type 1 it was 4.95 min⁻¹.
Regarding `CSCC[C@H](NC(=O)[C@H](C)NC(=O)[C@H](C)NC(=O)[C@H](CO)NC(=O)c1ccccc1N)C(=O)N[C@@H](Cc1ccc(O)c([N+](=O)[O-])c1)C(N)=O` (H-[2Abz]SAAM[Tyr(3-NO2)]-NH2), the Km was found to be 13.8 µM in the experiment on dengue virus type 3, 14.3 µM with dengue virus type 4, 3.33 µM in the experiment on dengue virus type 2 and 16.3 µM with dengue virus type 1. The catalytic constant (kcat) in the experiment on dengue virus type 3 was found to be 1.8 min⁻¹; in the experiment with dengue virus type 4 it was 13.2 min⁻¹; in the experiment on dengue virus type 2, 1.56 min⁻¹; in the experiment on dengue virus type 1, 9.18 min⁻¹.
Turning to `CC(C)C[C@H](NC(=O)[C@@H](NC(=O)CNC(=O)[C@H](C)NC(=O)c1ccccc1N)C(C)C)C(=O)N[C@@H](Cc1ccc(O)c([N+](=O)[O-])c1)C(N)=O` (H-[2Abz]AGVL[Tyr(3-NO2)]-NH2), the Michaelis-Menten constant (Km) in the experiment with dengue virus type 3 came out at 10.6 µM; with dengue virus type 4 it was 10.8 µM; in the experiment on dengue virus type 2, 2.19 µM; with dengue virus type 1 it was 23.9 µM. Besides, the kcat was 0.63 min⁻¹ in the experiment on dengue virus type 3, 3.32 min⁻¹ in the experiment on dengue virus type 4, 0.34 min⁻¹ in the experiment on dengue virus type 2 and 3.6 min⁻¹ with dengue virus type 1.
As for `C[C@H](NC(=O)c1ccccc1N)C(=O)NCC(=O)N1CCC[C@H]1C(=O)N[C@@H](CC(N)=O)C(=O)N[C@@H](Cc1ccc(O)c([N+](=O)[O-])c1)C(N)=O` (H-[2Abz]AGPN[Tyr(3-NO2)]-NH2), the Michaelis constant (Km) turned out to be 10.8 µM in the experiment on dengue virus type 3, 19.2 µM in the experiment on dengue virus type 4, 4.18 µM with dengue virus type 2 and 12.6 µM in the experiment on dengue virus type 1. Further, the kcat with dengue virus type 3 came to 0.62 min⁻¹; with dengue virus type 4, 4.47 min⁻¹; in the experiment on dengue virus type 2 it was 0.41 min⁻¹; in the experiment on dengue virus type 1 it was 1.54 min⁻¹.
Consider `NC(=O)C[C@H](NC(=O)CNC(=O)[C@H](Cc1cnc[nH]1)NC(=O)[C@H](Cc1cnc[nH]1)NC(=O)c1ccccc1N)C(=O)N[C@@H](Cc1ccc(O)c([N+](=O)[O-])c1)C(N)=O` (H-[2Abz]HHGN[Tyr(3-NO2)]-NH2), for which the Km with dengue virus type 3 worked out at 10.1 µM; in the experiment with dengue virus type 4, 7.06 µM; with dengue virus type 2 it was 4.34 µM; in the experiment with dengue virus type 1, 9.1 µM. The catalytic constant (kcat) in the experiment with dengue virus type 3 came to 0.11 min⁻¹; in the experiment on dengue virus type 4, 1.15 min⁻¹; in the experiment with dengue virus type 2, 0.08 min⁻¹; in the experiment with dengue virus type 1, 0.24 min⁻¹.
